For test [1], the target named is Adenosine receptors; A2b & A3 (Homo sapiens) (UniProt P29275+P0DMS8). The test is described as follows: Selectivity ratio (h2B/hA3). The format is protein assay.
Test [2] concerns the target T1, Adenosine receptor A2a (Homo sapiens, UniProt P29274). The test is described as follows: Displacement of [3H]SCH-58261 from human Adenosine A2A receptor expressed in CHO cells. The format is cell-based. Put shortly:
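Membranes from CHO cells expressing the human receptor (50 µg protein) with [3H]SCH58261 and six to eight competitor concentrations. Incubated 60 min at 25 °C. Nonspecific binding was set with NECA.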

In test [3] the target is T2, Adenosine receptor A3 (Homo sapiens, UniProt P0DMS8).
T2 sequence (P0DMS8 whole entry): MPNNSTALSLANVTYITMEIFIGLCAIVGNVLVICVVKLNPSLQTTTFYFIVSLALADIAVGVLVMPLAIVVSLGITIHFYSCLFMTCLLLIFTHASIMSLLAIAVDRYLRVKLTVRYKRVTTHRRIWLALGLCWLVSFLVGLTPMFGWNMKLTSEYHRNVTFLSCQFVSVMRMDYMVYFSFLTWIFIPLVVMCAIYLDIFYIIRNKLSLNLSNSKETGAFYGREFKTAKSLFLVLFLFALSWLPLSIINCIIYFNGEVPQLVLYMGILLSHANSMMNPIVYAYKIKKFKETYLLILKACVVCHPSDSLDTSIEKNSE
The experiment in a line: Displacement of […] from human Adenosine A3 receptor expressed in CHO cells. The class given is cell-based. An outline of the steps:
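Membranes of CHO cells stably expressing human A3 receptor (50 µg protein/assay), incubated in duplicate with 1 nM [3H]MRE3008-F20 in 50 mM Tris HCl, 10 mM MgCl2 (pH 7.4) and six to eight ligand concentrations, 120 min at 4 °C. Nonspecific binding was set with 1 µM MRE3008-F20. Separation was by GF/B filtration and scintillation counting; n = 3-6.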

Test [4] concerns the target Adenosine receptors; A1 & A3 (Homo sapiens) (UniProt P30542+P0DMS8). The experiment in a line: Selectivity ratio (hA1/hA3). The format is protein assay.
In test [5] the target is T3, Adenosine receptor A2b (Homo sapiens, UniProt P29275).
T3 sequence (P29275 whole entry): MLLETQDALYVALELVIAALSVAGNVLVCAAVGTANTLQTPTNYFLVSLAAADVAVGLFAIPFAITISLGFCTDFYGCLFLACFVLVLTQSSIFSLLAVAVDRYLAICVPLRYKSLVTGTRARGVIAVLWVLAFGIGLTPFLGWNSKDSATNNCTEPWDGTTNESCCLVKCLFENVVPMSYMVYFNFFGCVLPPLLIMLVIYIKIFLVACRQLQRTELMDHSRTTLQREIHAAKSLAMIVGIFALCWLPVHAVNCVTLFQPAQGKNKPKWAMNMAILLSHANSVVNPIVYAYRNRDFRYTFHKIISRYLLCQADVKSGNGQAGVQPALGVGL
The experiment in a line: Displacement of [3H]DPCPX binding at human Adenosine A2B receptor expressed in HEK293 cells. The format is cell-based. Put shortly: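 Membranes from HEK-293 cells with human recombinant A2B receptor. Incubation 60 min at 25 °C in 50 mM Tris HCl, 10 mM MgCl2, 1 mM EDTA, 0.1 mM benzamidine, pH 7.4, with 2 IU/mL adenosine deaminase and 40 nM [3H]DPCPX. At least six to eight test concentrations. Nonspecific binding defined with NECA. n = 3-6.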
In general terms: Loss of bound radioactivity is the signal in a displacement assay; it reports binding, not function.

Test [6] addresses T4, Adenosine receptor A1 (Homo sapiens, UniProt P30542).
T4 sequence (P30542 whole entry): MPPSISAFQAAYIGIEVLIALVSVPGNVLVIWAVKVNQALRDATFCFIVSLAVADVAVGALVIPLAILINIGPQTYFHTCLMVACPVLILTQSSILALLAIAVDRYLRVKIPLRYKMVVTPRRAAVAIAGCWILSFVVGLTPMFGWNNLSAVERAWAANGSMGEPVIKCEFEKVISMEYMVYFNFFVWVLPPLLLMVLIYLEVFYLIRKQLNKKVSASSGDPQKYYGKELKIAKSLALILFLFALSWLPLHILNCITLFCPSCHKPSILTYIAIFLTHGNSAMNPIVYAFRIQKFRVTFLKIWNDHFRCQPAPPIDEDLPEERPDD
The experiment in a line: Displacement of [3H]DPCPX from human Adenosine A1 receptor expressed in CHO cells. The format is cell-based. Put shortly:
(§1)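 Human recombinant A1 receptor in CHO cell membranes, resuspended in 50 mM Tris HCl pH 7.4. Displacement run 120 min at 25 °C with 1 nM [3H]DPCPX, 50 µg protein per assay, and at least six to eight test concentrations. Nonspecific binding defined with CHA. Bound and free separated on glass-fiber filters; filter radioactivity counted. n = 3-6.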

The target in test [7] is T3, Adenosine receptor A2b. The test is described as follows: Displacement of [3H]DPCPX from human Adenosine A2B receptor expressed in HEK293 cells; range 25-40. The format is cell-based. An outline of the steps: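 HEK-293 membranes expressing the human receptor were incubated 60 min at 25 °C. Six to eight test concentrations were used. Nonspecific binding was set with NECA. n = 3-6.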

In test [8] the target is T2, Adenosine receptor A3. The experiment in a line: Displacement of [3H]MRE3008-F20 from human Adenosine A3 receptor expressed in HEK cells; range 2.0-3.1. The class given is cell-based, HEK293.
For test [9], the target named is T4, Adenosine receptor A1. The test is described as follows: Displacement of [3H]DPCPX from human Adenosine A1 receptor expressed in CHO cells; range 552-676. The format is cell-based. Put shortly:
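Competition binding on membranes of CHO cells stably expressing human A1 receptor, resuspended in 50 mM Tris HCl pH 7.4. Incubation 120 min at 25 °C with 1 nM [3H]DPCPX, 50 µg protein per assay and at least six to eight test concentrations. CHA defined nonspecific binding. Bound ligand separated on glass-fibre filters and counted; n = 3-6.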

Test [10] concerns the target T1, Adenosine receptor A2a. The experiment in a line: Displacement of [3H]SCH-58261 from human Adenosine A2A receptor expressed in HEK293 cells; range 362-445. The format is cell-based.
Test [11] concerns the target T4, Adenosine receptor A1. The experiment in a line: Displacement of [3H]DPCPX from human Adenosine A1 receptor expressed in CHO cells; range 436-810. The class given is cell-based. An outline of the steps: as §1
In test [12] the target is T2, Adenosine receptor A3. The test is described as follows: Inhibition of IB-MECA agonist-mediated cAMP production in CHO cell membranes expressing human Adenosine A3 receptor; range 130-279. The format is functional, cell-based.
Test [13] has as its target T2, Adenosine receptor A3. The experiment in a line: Displacement of [3H]MRE3008-F20 from human Adenosine A3 receptor expressed in HEK cells; range 19-34. The format is cell-based, HEK293.
Test [14] addresses T1, Adenosine receptor A2a. The test is described as follows: Displacement of [3H]SCH-58261 from human Adenosine A2A receptor expressed in HEK293 cells. The class given is cell-based.

Structures are written as SMILES. Bounds are passed on as bounds.

This passage reports Ratio, Ki and IC50 results from ChEMBL document CHEMBL1136016, “Synthesis, biological activity, and molecular modeling investigation of new pyrazolo[4,3-e]-1,2,4-triazolo[1,5-c]pyrimidine derivatives as human A(3) adenosine receptor antagonists” (J Med Chem, 2002).

T1 sequence (P29274 whole entry): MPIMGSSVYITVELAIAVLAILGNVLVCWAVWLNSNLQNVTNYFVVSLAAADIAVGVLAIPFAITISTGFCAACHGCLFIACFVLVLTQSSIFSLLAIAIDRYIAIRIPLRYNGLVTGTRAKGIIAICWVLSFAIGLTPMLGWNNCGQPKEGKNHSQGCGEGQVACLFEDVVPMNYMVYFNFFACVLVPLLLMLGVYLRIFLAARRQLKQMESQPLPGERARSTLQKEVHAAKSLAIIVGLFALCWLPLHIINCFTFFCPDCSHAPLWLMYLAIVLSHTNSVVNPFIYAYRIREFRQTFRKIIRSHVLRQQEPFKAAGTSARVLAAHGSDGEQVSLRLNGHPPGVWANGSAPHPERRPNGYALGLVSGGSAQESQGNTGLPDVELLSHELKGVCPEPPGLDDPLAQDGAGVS

Broadly, the Ki is a dissociation constant, usually derived from enzyme kinetics or from competition with a known ligand. As to `CCn1cc2c(nc(NC(=O)Nc3ccc([N+](=O)[O-])cc3)n3nc(-c4ccco4)nc23)n1`, the Ratio was found to be 348 in [1] and 1740 in test [4]. In addition, the Ki on Adenosine receptor A2a [2] was 614 nM; at Adenosine receptor A3 [3], 0.65 nM; on Adenosine receptor A2b [5], 226 nM; at Adenosine receptor A1 [6] it was 1130 nM.
As to `CCCn1cc2c(nc(NC(=O)Nc3ccc(Cl)c(Cl)c3)n3nc(-c4ccco4)nc23)n1`, the Ratio came to 12 in test [1] and 244 in [4]. Also, the Ki on Adenosine receptor A2b [7] amounted to 31 nM; at Adenosine receptor A3 [8] it was 2.5 nM; at Adenosine receptor A1 [9], 611 nM; on Adenosine receptor A2a [10] it was 401 nM.
As for `CCCn1cc2c(nc(NC(=O)Nc3cccc(Cl)c3)n3nc(-c4ccco4)nc23)n1`, the Ratio in test [1] worked out at 62.6; in test [4], 33.
Take `CCCCn1cc2c(nc(NC(=O)Nc3ccc([N+](=O)[O-])cc3)n3nc(-c4ccco4)nc23)n1`: the Ratio amounted to 96 in test [1] and 1060 in test [4]. Also, the inhibition constant Ki at Adenosine receptor A2a [2] is 503 nM; on Adenosine receptor A3 [3] it was 0.55 nM; on Adenosine receptor A2b [5], 52 nM; on Adenosine receptor A1 [6], 584 nM.
Turning to `COc1ccc(NC(=O)Nc2nc3nn(C)cc3c3nc(-c4ccco4)nn23)cc1`, the Ratio in [1] worked out at 1300; in test [4] it was 5480.
As for `CCCn1cc2c(nc(NC(=O)Nc3ccc([N+](=O)[O-])cc3)n3nc(-c4ccco4)nc23)n1`, the Ratio in [1] stood at 377; in test [4] it was 1500. For the same molecule, the Ki is 1110 nM on Adenosine receptor A2a [2], 0.81 nM at Adenosine receptor A3 [3], 305 nM at Adenosine receptor A2b [5] and 1210 nM on Adenosine receptor A1 [6].
For the molecule `CCn1cc2c(nc(NC(=O)Nc3cccc(Cl)c3)n3nc(-c4ccco4)nc23)n1`, the Ratio in test [1] worked out at 93.7; in [4] it was 155.
The term IC50 denotes the concentration that inhibits the measured activity by half. The low end stands for greater potency, the high end for weaker potency. Consider `Cn1cc2c(nc(NC(=O)Nc3ccc(S(=O)(=O)O)cc3)n3nc(-c4ccco4)nc23)n1`, for which the Ki is over 10000 nM at Adenosine receptor A1 [11], 25 nM at Adenosine receptor A3 [13], over 10000 nM on Adenosine receptor A2b [5] and 594 nM on Adenosine receptor A2a [14]. The Ratio in [1] and in test [4] was over 400 throughout. Besides, at Adenosine receptor A3 [12], the IC50 came to 190 nM.
For `CCCCn1cc2c(nc(NC(=O)Nc3ccc(OC)cc3)n3nc(-c4ccco4)nc23)n1`, the Ratio amounted to 946 in [1] and 925 in [4].
For `Cn1cc2c(nc(NC(=O)Nc3cccc(Cl)c3)n3nc(-c4ccco4)nc23)n1`, the results for the Ratio in [1] and in test [4] were 512 and 875, respectively.
